Test results published in ChEMBL document CHEMBL4308847, “Discovery, Structure-Activity Relationship, and Biological Characterization of a Novel Series of 6-((1 H-Pyrazolo[4,3- b]pyridin-3-yl)amino)-benzo[ d]isothiazole-3-carboxamides as Positive Allosteric Modulators of the Metabotropic Glutamate Receptor 4 (mGlu4)” (J Med Chem, 2018).

Experiments:
[1] = molecular target: T1, Metabotropic glutamate receptor 4 (Homo sapiens, UniProt Q14833); assay: Positive allosteric modulation of human mGlu4 receptor expressed in CHO cells co-expressing Gqi5 assessed as increase in glutamate-induced calcium mobilization preincubated for 142 secs followed by EC20 glutamate addition and subsequent EC80 glutamate addition after 147 secs by Fluo-4-AM dye based fluorescence assay; type: functional, cell-based
Procedure, shortened: (§1)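 CHO cells expressing human mGlu4 and Gqi5, plated at 30,000 cells/well and grown overnight at 37 °C, 5% CO2. Cells were loaded with 1 μM Fluo-4 AM for 45 min at 37 °C in HBSS/20 mM HEPES/2.5 mM probenecid. Compounds were run as 10-point, 1:3 dilution series. After 142 s, EC20 glutamate was added; 147 s later, EC80 glutamate. Fluorescence was normalized to the maximal glutamate response. EC50 and %Glu Max were fitted by four-parameter logistic, with maximum normalized to PHCCC.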

[2] = molecular target: T1, Metabotropic glutamate receptor 4; assay: Positive allosteric modulation of human mGlu4 receptor expressed in CHO cells co-expressing Gqi5 assessed as increase in glutamate-induced calcium mobilization preincubated for 142 secs followed by EC20 glutamate addition and measured after 147 secs by Fluo-4-AM dye based fluorescence assay relative to control; type: functional, cell-based; procedure, shortened: as §1
[3] = Intrinsic clearance in human liver microsomes at 1 uM preincubated for 5 mins followed by NADPH addition measured up to 45 mins by LC-MS/MS analysis; type: ADME, Microsome; settings: read-out: CLH
Procedure, shortened: (§2)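 Intrinsic and predicted hepatic clearance derived from liver microsome incubations.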

[4] = Intrinsic clearance in rat liver microsomes at 1 uM preincubated for 5 mins followed by NADPH addition measured up to 45 mins by LC-MS/MS analysis; type: ADME, Microsome; settings: read-out: CLH; procedure, shortened: as §2
[5] = Fraction unbound in human plasma after 4 hrs by equilibrium dialysis method; type: ADME, cell-free
[6] = Fraction unbound in rat plasma after 4 hrs by equilibrium dialysis method; type: ADME, cell-free
Cytochrome P450 1A2 = molecular target: T2, Cytochrome P450 1A2 (Homo sapiens, UniProt P05177); assay: Inhibition of CYP1A2 in human liver microsomes using phenacetin as substrate preincubated for 15 mins followed by substrate addition and measured after 8 mins by LC-MS/MS analysis; type: ADME
T2 sequence (P05177 whole entry): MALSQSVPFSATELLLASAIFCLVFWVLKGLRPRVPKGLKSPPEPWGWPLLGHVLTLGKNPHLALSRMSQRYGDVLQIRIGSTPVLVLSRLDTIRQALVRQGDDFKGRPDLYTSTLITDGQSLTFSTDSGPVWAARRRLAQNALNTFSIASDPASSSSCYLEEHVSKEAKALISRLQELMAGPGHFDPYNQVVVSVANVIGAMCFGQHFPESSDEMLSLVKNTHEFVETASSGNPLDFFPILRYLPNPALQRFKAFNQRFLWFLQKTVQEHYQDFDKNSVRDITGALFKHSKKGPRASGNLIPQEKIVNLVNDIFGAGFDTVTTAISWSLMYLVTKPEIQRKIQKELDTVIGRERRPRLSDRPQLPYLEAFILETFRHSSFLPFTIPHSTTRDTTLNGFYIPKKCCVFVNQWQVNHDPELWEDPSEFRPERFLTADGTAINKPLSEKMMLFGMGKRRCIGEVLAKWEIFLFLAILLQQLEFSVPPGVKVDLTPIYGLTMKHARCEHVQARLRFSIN
Procedure, shortened: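 IC50 for CYP1A2 inhibition determined in human liver microsomes using specific probe substrate-metabolite pairs.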

[7] = molecular target: Metabotropic glutamate receptor 4 (Rattus norvegicus, UniProt P31423); assay: Positive allosteric modulation of rat mGlu4 receptor expressed in HEK cells co-expressing GIRK1/2 assessed as increase in glutamate-induced thallium flux preincubated for 140 secs followed by glutamate addition and measured after 2.5 mins by FluoZin-2-AM dye based fluorescence assay; type: cell-based
Procedure, shortened: (§3)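 HEK cells co-expressing rat mGlu4 and GIRK1/2 were loaded for 1 h at room temperature with FluoZin-2 AM (330 nM final) in HBSS/20 mM HEPES pH 7.4. Compound was incubated 140 s, then thallium buffer with or without agonist was added. Reading continued for 2.5 min at room temperature. Potency was fitted by four-parameter logistic.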

[8] = molecular target: Metabotropic glutamate receptor 4 (Rattus norvegicus) (UniProt P31423); assay: Positive allosteric modulation of rat mGlu4 receptor expressed in HEK cells co-expressing GIRK1/2 assessed as increase in glutamate-induced thallium flux preincubated for 140 secs followed by glutamate addition and measured after 2.5 mins by FluoZin-2-AM dye based fluorescence assay relative to control; type: cell-based; procedure, shortened: as §3
Chain of Metabotropic glutamate receptor 4 (Rattus norvegicus) (P31423 whole entry): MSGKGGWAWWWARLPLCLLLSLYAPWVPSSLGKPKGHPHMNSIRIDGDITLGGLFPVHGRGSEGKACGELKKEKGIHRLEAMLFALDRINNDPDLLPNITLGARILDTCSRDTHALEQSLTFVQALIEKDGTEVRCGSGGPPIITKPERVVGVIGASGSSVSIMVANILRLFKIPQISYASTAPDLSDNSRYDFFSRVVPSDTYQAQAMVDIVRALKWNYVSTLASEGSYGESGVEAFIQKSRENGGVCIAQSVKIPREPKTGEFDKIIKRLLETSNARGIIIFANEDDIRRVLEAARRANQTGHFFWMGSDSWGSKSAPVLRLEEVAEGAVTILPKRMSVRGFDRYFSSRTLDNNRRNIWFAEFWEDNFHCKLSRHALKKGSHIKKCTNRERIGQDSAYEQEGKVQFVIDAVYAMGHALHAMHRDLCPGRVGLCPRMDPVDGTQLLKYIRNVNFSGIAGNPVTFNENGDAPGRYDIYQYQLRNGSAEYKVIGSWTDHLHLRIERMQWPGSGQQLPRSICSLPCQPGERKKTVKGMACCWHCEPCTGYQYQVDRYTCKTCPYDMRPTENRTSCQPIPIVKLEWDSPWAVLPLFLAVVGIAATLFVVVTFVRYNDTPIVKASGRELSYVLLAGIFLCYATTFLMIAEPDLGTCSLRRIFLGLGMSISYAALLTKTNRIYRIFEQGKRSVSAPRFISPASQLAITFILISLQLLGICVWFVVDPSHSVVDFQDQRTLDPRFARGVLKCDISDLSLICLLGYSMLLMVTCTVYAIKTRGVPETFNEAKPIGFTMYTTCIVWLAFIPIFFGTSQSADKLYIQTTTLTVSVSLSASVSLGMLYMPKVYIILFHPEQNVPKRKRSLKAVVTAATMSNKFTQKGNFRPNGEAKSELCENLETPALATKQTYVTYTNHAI

T1 sequence (Q14833 whole entry): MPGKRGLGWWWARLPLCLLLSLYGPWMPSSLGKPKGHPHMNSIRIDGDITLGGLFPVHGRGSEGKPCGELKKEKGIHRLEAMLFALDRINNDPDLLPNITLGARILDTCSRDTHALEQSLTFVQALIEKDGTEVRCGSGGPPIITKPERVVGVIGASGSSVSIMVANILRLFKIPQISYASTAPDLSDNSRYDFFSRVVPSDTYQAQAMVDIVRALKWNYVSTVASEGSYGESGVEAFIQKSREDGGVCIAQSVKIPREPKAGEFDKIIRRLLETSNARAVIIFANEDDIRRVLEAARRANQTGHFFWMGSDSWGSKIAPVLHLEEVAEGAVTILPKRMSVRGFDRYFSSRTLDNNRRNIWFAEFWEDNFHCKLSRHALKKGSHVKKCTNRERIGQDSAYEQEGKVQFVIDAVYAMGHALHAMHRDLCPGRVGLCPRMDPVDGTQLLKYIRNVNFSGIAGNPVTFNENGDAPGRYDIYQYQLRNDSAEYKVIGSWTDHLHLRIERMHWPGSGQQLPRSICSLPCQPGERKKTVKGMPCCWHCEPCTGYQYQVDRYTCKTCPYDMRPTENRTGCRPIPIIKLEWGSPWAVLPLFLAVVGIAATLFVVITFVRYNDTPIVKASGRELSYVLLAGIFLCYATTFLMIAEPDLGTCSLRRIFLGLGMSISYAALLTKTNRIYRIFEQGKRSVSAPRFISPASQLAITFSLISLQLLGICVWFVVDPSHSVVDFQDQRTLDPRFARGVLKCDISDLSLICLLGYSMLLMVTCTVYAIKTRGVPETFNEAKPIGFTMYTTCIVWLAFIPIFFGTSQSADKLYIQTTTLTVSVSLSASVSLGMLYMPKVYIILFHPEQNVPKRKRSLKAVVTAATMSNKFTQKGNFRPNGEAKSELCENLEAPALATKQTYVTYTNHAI
Chain of Metabotropic glutamate receptor 4 (Rattus norvegicus, UniProt P31423) (P31423 whole entry): as the sequence (P31423 whole entry) above

Row | Compound | EC50 [1] [nM] | %max [2] [%] | CLint scaled at 1 µM [3] [mL/min/kg] | CLint scaled at 1 µM [4] [mL/min/kg] | fraction unbound at 4 h [5] | fraction unbound at 4 h [6] | IC50 (Cytochrome P450 1A2) [nM] | EC50 [7] [nM] | %max [8] [%] | Fu ([5]; 4 h) | Fu ([6]; 4 h)
1 | CCc1noc2ccc(Nc3n[nH]c4ncccc34)cc12 | > 10000 | 54 | – | – | – | – | – | – | – | – | –
2 | CC(C)(C)Cc1nsc2cc(Nc3n[nH]c4cccnc34)ccc12 | 269 | 70 | – | – | – | – | – | – | – | – | –
3 | CC(C)c1noc2cc(Nc3n[nH]c4cccnc34)ccc12 | 575 | 23 | – | – | – | – | – | – | – | – | –
4 | CCc1nsc2cc(Nc3n[nH]c4cccnc34)ccc12 | 40 | 77 | 35.4 | 127 | 0.035 | 0.03 | – | – | – | – | –
5 | CC(C)(O)c1nsc2cc(Nc3n[nH]c4cccnc34)ccc12 | 1050 | 98 | – | – | – | – | – | – | – | – | –
6 | CC(C)(C)Cc1nsc2cc(Nc3n[nH]c4nccnc34)cnc12 | 105 | 54 | 40.2 | 189 | 0.013 | 0.011 | > 30000 | 158 | 112 | – | –
7 | Cc1noc2ccc(Nc3n[nH]c4ncc(F)cc34)cc12 | 219 | 54 | 23.6 | 39.3 | 0.054 | 0.044 | 500 | 190 | 121 | – | –
8 | O=C(C1CC1)N1CCC(c2nsc3cc(Nc4n[nH]c5cccnc45)ccc23)CC1 | – | 111 | – | – | – | – | – | – | – | – | –
9 | CC1CC(C)CN(C(=O)c2nsc3cc(Nc4n[nH]c5cccnc45)ccc23)C1 (stereo not drawn) | 447 | 63 | – | – | – | – | – | – | – | – | –
10 | c1cnc2[nH]nc(Nc3ccc4c(C5CCCC5)noc4c3)c2c1 | 2400 | 60 | – | – | – | – | – | – | – | – | –
11 | CC(=O)N1CCC(c2nsc3cc(Nc4n[nH]c5cccnc45)ccc23)CC1 | – | 79 | 15.8 | 21 | 0.042 | 0.039 | 21700 | 166 | 98.9 | – | –
12 | CC(C)(C)c1nsc2cc(Nc3n[nH]c4cccnc34)ccc12 | 324 | 64 | – | – | – | – | – | – | – | – | –
13 | CC1CN(C(=O)c2nsc3cc(Nc4n[nH]c5cccnc45)ccc23)CC(C)O1 (stereo not drawn) | 324 | 44 | 60 | 229 | 0.013 | 0.034 | – | – | – | – | –
14 | CCC(CC)c1noc2cc(Nc3n[nH]c4nccnc34)ccc12 | 98 | 106 | – | – | – | – | – | – | – | – | –
15 | FC1(F)CCN(Cc2nsc3cc(Nc4n[nH]c5cccnc45)cnc23)CC1 | – | 84 | 27.5 | 1080 | – | – | > 30000 | – | – | Nd(Unstable) | Nd(Unstable)
16 | CCC(CC)c1noc2cc(Nc3n[nH]c4ncccc34)ccc12 | 525 | 97 | – | – | – | – | – | – | – | – | –
17 | O=C(c1nsc2cc(Nc3n[nH]c4cccnc34)ccc12)N1CCOCC1 | 275 | 62 | 44.3 | 172 | 0.077 | 0.059 | – | – | – | – | –

Row | Compound | EC50 [1] [nM] | %max [2] [%] | CLint scaled at 1 µM [3] [mL/min/kg] | CLint scaled at 1 µM [4] [mL/min/kg] | fraction unbound at 4 h [5] | fraction unbound at 4 h [6] | IC50 (Cytochrome P450 1A2) [nM] | EC50 [7] [nM] | %max [8] [%] | Fu ([5]; 4 h) | Fu ([6]; 4 h)
18 | CCCC(C)c1noc2cc(Nc3n[nH]c4cccnc34)ccc12 (stereo not drawn) | 117 | 92 | – | – | – | – | – | – | – | – | –
19 | CC1CCN(C(=O)c2nsc3cc(Nc4n[nH]c5cccnc45)ccc23)CC1 | 398 | 80 | – | – | – | – | – | – | – | – | –
20 | Cc1noc2cc(Nc3n[nH]c4cccnc34)ccc12 | 1860 | 86 | – | – | – | – | – | – | – | – | –
21 | c1cnc2c(Nc3ccc4c(C5CCC5)noc4c3)n[nH]c2n1 | 708 | 102 | – | – | – | – | – | – | – | – | –
22 | CCC(CC)c1noc2cc(Nc3n[nH]c4cccnc34)ccc12 | 129 | 92 | 84.2 | 488 | 0.009 | 0.019 | 1000 | – | – | – | –
23 | c1cnc2c(Nc3ccc4c(C5CC5)nsc4c3)n[nH]c2c1 | 81 | 76 | 28.9 | 176 | 0.009 | 0.014 | 400 | – | – | – | –
24 | CC(C)Cc1noc2cc(Nc3n[nH]c4cccnc34)ccc12 | 813 | 53 | – | – | – | – | – | – | – | – | –
25 | CC(C)(C)Cc1noc2cc(Nc3n[nH]c4ncccc34)ccc12 | 2820 | 84 | – | – | – | – | – | – | – | – | –
26 | FC(F)(F)c1nsc2cc(Nc3n[nH]c4ncccc34)ccc12 | 794 | 50 | – | – | – | – | – | – | – | – | –
27 | Cc1noc2c(F)cc(Nc3n[nH]c4nccnc34)cc12 | 22.9 | 70 | – | – | – | – | – | – | – | – | –
28 | c1cnc2c(Nc3ccc4c(C5CC5)nsc4c3)n[nH]c2n1 | 68 | 73 | 41.2 | 59.4 | 0.012 | 0.008 | 700 | – | – | – | –
29 | CC(C)(C)Cc1nsc2cc(Nc3n[nH]c4ncccc34)ccc12 | 759 | 74 | – | – | – | – | – | – | – | – | –
30 | c1cnc2c(Nc3ccc4c(C5CCC5)noc4c3)n[nH]c2c1 | 851 | 88 | 83.2 | 1220 | 0.026 | 0.016 | 1800 | – | – | – | –
31 | CC(C)(C)Cc1nsc2cc(Nc3n[nH]c4cccnc34)cnc12 | 74 | 51 | 24.7 | 277 | 0.006 | 0.016 | 22100 | – | – | – | –
32 | O=C(c1nsc2cc(Nc3n[nH]c4cccnc34)ccc12)N1CCC(F)(F)C1 | 331 | 92 | – | – | – | – | – | – | – | – | –
33 | CCc1nsc2cc(Nc3n[nH]c4ncccc34)ccc12 | 102 | 57 | – | – | – | – | – | – | – | – | –
34 | CCc1noc2cc(Nc3n[nH]c4cccnc34)ccc12 | 1350 | 72 | 69.9 | 204 | 0.027 | 0.037 | < 100 | – | – | – | –
